Activity calls are given as the source filed them. No cut-off for these calls is given here.
Assays:
[1] = system: Mus musculus; experiment: Oral bioavailability in mouse at 40 mg/kg, po relative to AVP-13358; format: ADME, organism-based; conditions: in vivo
[2] = Ex vivo inhibition of IgE production in spleen cells from antigen sensitized BALB/c mouse; format: functional, cell-based
In short: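 BALB/c mice immunized with DNP-KLH plus alum; spleens taken 2 weeks later and cultured with antigen, with or without drug. Antigen-specific IgE in supernatants quantified by ELISA against a standard curve of DNP-specific mouse monoclonal antibody.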

[3] = system: B-cell; experiment: Inhibition of IgE production in B lymphocytes from BALB/c mouse; format: functional, cell-based
In short: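 B cells isolated from spleens of naive BALB/c mice, cultured 5 days with IL-4 (10 ng/mL) and anti-mouse CD40 antibody (100 ng/mL), with or without drug. IgE in supernatants quantified by ELISA against a standard curve of DNP-specific mouse monoclonal antibody.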

[4] = system: Mus musculus; experiment: Protection against allergic response in ovalbumin sensitized BALB/c mouse assessed as inhibition of airway hyper-responsiveness at 5 mg/kg, po twice daily; format: functional, organism-based; set-up: dose 5 mg/kg
In short: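 Female BALB/c mice sensitized i.p. with 10 µg OVA in 4 mg alum. At 2 weeks, OVA aerosol (2% in PBS) 20 min on 2 consecutive days with oral dosing twice daily for 3 days. 2 weeks later, OVA aerosol on 4 consecutive days with the same dosing. PBS-nebulized controls. Airway response to rising methacholine measured by whole-body plethysmography 1 day later.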

[5] = system: T-cell; experiment: Inhibition of IL4 production in conA and anti-CD3 antibody sensitized BALB/c mouse spleen T lymphocytes; format: functional, tissue-based
[6] = system: T-cell; experiment: Inhibition of IL5 production in conA and anti-CD3 antibody sensitized BALB/c mouse spleen T lymphocytes; format: functional, tissue-based
[7] = system: T-cell; experiment: Inhibition of IL13 production in conA and anti-CD3 antibody sensitized BALB/c mouse spleen T lymphocytes; format: functional, tissue-based
[8] = system: T-cell; experiment: Inhibition of IFN-gamma production in conA and anti-CD3 antibody sensitized BALB/c mouse spleen T lymphocytes; format: functional, tissue-based
[9] = Suppression of CD23 expression in IL4 and anti-CD40 antibody sensitized mouse splenocytes; conditions: Splenocyte
[10] = Suppression of IL4 receptor alpha expression in IL4 and anti-CD40 antibody sensitized mouse splenocytes; conditions: Splenocyte
[11] = Suppression of CD23 expression in IL4 and anti-CD40 antibody sensitized CD14-positive human peripheral blood lymphocytes; conditions: Lymphocyte

With `O=C(Nc1ccc(-c2nc3cc(C(=O)NC45CC6CC(CC(C6)C4)C5)ccc3[nH]2)cc1)c1ccc(Cl)c(Cl)c1` the “Relative Bioavailability” value [1] was under 0.1, the IC50 [2] was 0.4 nM and the IC50 [3] was 2 nM.

In the case of `O=C(Nc1ccccn1)c1ccc2[nH]c(-c3ccc(NC(=O)C45C[C@@H]6C[C@H](C4)[C@H](O)[C@@H](C6)C5)cc3)nc2c1`, the “Relative Bioavailability” value [1] is reported as under 0.1, the IC50 [2] is reported as 1 nM and the IC50 [3] is reported as 15 nM.

With `O=C(Nc1ccccn1)c1ccc2[nH]c(-c3ccc(NC(=O)C45CC6CC(C4)C(=O)C(C6)C5)cc3)nc2c1` the “Relative Bioavailability” value [1] was 0.5, the IC50 [2] was 10 nM and the IC50 [3] was 40 nM.

In the case of `O=C(Nc1ccccn1)c1ccc2[nH]c(-c3ccc(NC(=O)C45C[C@@H]6C[C@H](C4)[C@@H](O)[C@@H](C6)C5)cc3)nc2c1`, the “Relative Bioavailability” value [1] is reported as under 0.1, the IC50 [2] is reported as 1 nM and the IC50 [3] is reported as 8 nM.

With `CC(=O)OC12CC3CC(C1)CC(C(=O)Nc1ccc(-c4nc5cc(C(=O)Nc6ccccn6)ccc5[nH]4)cc1)(C3)C2` the “Relative Bioavailability” value [1] was 0.35, the IC50 [2] was 1 nM and the IC50 [3] was 5 nM.

In the case of `O=C(NC12CC3CC(CC(C3)C1)C2)c1ccc2[nH]c(-c3ccc(NC(=O)C45CC6CC(CC(C6)C4)C5)cc3)nc2c1`, the “Relative Bioavailability” value [1] is reported as under 0.1, the IC50 [2] is reported as 1 nM and the IC50 [3] is reported as 2 nM.

For `O=C(Nc1ccccn1)c1ccc2[nH]c(-c3ccc(NC(=O)C45CC6CC(CC(C6)C4)C5)cc3)nc2c1`, the Activity [4] was “Active”, the IC50 [5] was 30 nM and the IC50 [6] was 30 nM. The IC50 [2] was 3 nM, the IC50 [3] was 8 nM and the IC50 [7] was 30 nM. For the same compound, the Activity [8] was “Active”, the IC50 [9] was 40 nM and the IC50 [10] was 100 nM. The IC50 [11] was 20 nM.

For `CC(=O)Nc1ccc(-c2nc3cc(C(=O)NC45CC6CC(CC(C6)C4)C5)ccc3[nH]2)cc1`, the “Relative Bioavailability” value [1] was under 0.1, the IC50 [2] was 25 nM and the IC50 [3] was 90 nM.

For `O=C(NC1CCCCC1)c1ccc2[nH]c(-c3ccc(NC(=O)C45CC6CC(CC(C6)C4)C5)cc3)nc2c1`, the “Relative Bioavailability” value [1] was under 0.1, the IC50 [2] was 2 nM and the IC50 [3] was 7 nM.

From ChEMBL document CHEMBL1149269, “Novel 2-(substituted phenyl)benzimidazole derivatives with potent activity against IgE, cytokines, and CD23 for the treatment of allergy and asthma” (J Med Chem, 2004)
